From PubChem BioAssay AID449754 (Broad Institute, 2010)
Inconclusive results are not listed. Active and inactive are the calls of the source.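 The calls were made as follows: active = compounds whose fitted caspase activation AC50 is no more than tenfold above the top tested dose; inconclusive = flat fit with 30 to 70% activity, or a failed fit; inactive = the rest.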

Test system: MEF Bax/Bak KO A1-BIM, caspase-Glo luminescence, 3 h
Test: caspase signal in Bax-Bak null A1-BIM cells – cell-based, Bax-Bak knockout MEF, A1-2A-BIM, luminescence, counter-screen for A1 inhibitor project, dose response (AID 449754);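 also: counterscreen where caspase activation signals off-target toxicity not A1 inhibition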
Outline: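 Material: A1-2A-BIM MEFs lacking Bax and Bak / Buffer or medium: RPMI-1640, 10% FBS / Compound: 100 nL pinned compound per well / Timing: 3 h compound at 37 °C, 1 h detection at RT / Technique: CaspaseGlo luminescence, reagent diluted 1:1 in 50 mM HEPES / Read-out basis: caspase activity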

SMILES | AC50
CSC[C@@H]1NC(=S)N(c2ccc(C)cc2)C1=O | > 35 µM (inactive)
Nc1nc(F)nc2c1ncn2[C@@H]1O[C@H](CO)[C@@H](O)[C@H]1O | > 35 µM (inactive)
Cc1cc(C)cc(Cn2ncc(Cl)c(Cl)c2=O)c1 | > 35 µM (inactive)
Cc1nc(SCc2nc3c([N+](=O)[O-])cccc3[nH]2)c2oc3ccccc3c2n1 | > 35 µM (inactive)
O=C(Nc1ccc(O)c2c(=O)cc(-c3cccc(Cl)c3)oc12)c1cccc(Cl)c1 | > 35 µM (inactive)
COc1ccc(C2Nc3ccc4ccccc4c3-c3c2c(=O)oc2ccccc32)cc1 (stereo not given) | 18.7 µM
CC(C)c1cccc(-c2ccc3c(c2)S(=O)(=O)c2cccc(C(=O)NCc4ccccc4Cl)c2C3=O)c1 | > 35 µM (inactive)
O=C(Oc1cccc(/C=N/Nc2nc(Nc3ccccc3)nc(N3CCOCC3)n2)c1)c1ccco1 | > 35 µM (inactive)
CC(=O)Nc1ccc(NC(=O)C(=O)NCC(c2ccco2)N2CCc3ccccc32)cc1 (stereo not given) | 35.8 µM
COc1ccc(OC)c(NC(=O)c2cc3c(Cl)nc4ccccc4c3s2)c1 | > 35 µM (inactive)
O=C(NCc1ccccc1Cl)c1cccc2c1C(=O)c1ccc(-c3ccc(OC(F)(F)F)cc3)cc1S2(=O)=O | > 35 µM (inactive)
CCn1c(SCC(=O)c2ccccc2)nnc1-c1cc2cc(Br)ccc2o1 | > 35 µM (inactive)
CC(C)(C)c1ccc2c(c1)OC(C(=O)N/N=C\c1ccc[nH]1)CO2 (stereo not given) | > 35 µM (inactive)
CC(=O)Nc1sc(N/N=C\c2cccc(Cl)c2)nc1-c1cccs1 | > 35 µM (inactive)
N#Cc1c(C(F)(F)F)cc(-c2ccccc2)nc1SCC(=O)Nc1sc2c(c1C#N)CCC2 | > 35 µM (inactive)
O=C(Nc1ccc2oc(-c3ccccc3)nc2c1)c1ccccc1F | > 35 µM (inactive)
Cn1c(=NC(=O)CCl)sc2ccccc21 | > 35 µM (inactive)
Cc1ccc(C)c(S(=O)(=O)NCC(=O)Nc2sc3c(c2C(N)=O)CCC(C)C3)c1 (stereo not given) | > 35 µM (inactive)
Cc1ccc(S(=O)(=O)N(C)Cc2ccc(C(=O)N/N=C/c3ccc(OC(F)F)cc3)cc2)cc1 | > 35 µM (inactive)
CC1(C)C[C@H](O)[C@]2(CO)[C@H](O)C[C@]3(C)C(=CCC4[C@@]5(C)CC[C@H](O)C(C)(C)C5CC[C@]43C)[C@@H]2C1 (stereo not given in full) | > 35 µM (inactive)
Cc1ccc(NC(=S)NC(NC(=O)Cc2cccc3ccccc23)C(Cl)(Cl)Cl)cc1 (stereo not given) | 22.9 µM
O=C(Nc1ccc(Cl)cc1Cl)c1cccc(N2C(=O)C=CC2=O)c1 | > 35 µM (inactive)

SMILES | AC50
CC(=O)Nc1ccc(NC(=O)C(C)OC(=O)/C=C/c2cn(-c3ccccc3)nc2-c2cccnc2)cc1 (stereo not given) | 18.4 µM
CC(C)(C)c1ccc(C(=O)Nc2ccc(O)c3c(=O)cc(-c4cccc(Cl)c4)oc23)cc1 | > 35 µM (inactive)
CCOc1ccc(NCc2cccn2-c2nnc(N3CCC(C(=O)NCCCN4CC(C)CC(C)C4)CC3)s2)cc1 (stereo not given) | > 35 µM (inactive)
Cc1ccc(S(=O)(=O)c2nnn3c2nc(Nc2cccc(C)c2)c2ccccc23)cc1 | > 35 µM (inactive)
O=C(NCCc1ccccc1)C(c1cccs1)N(C(=O)CCl)c1ccc(Cl)cc1 (stereo not given) | 6.03 µM
COc1cc2cnc(-c3ccccc3)c(-c3cccc(C(F)(F)F)c3)c2cc1OC | > 35 µM (inactive)
CCS(=O)(=O)c1ncc(Cl)c(C(=O)Nc2ccccc2OC)n1 | > 35 µM (inactive)
CCCCN1C(=O)/C(=C2/Sc3ccccc3N2C)S/C1=N\c1ncn[nH]1 | > 35 µM (inactive)
O=c1c(Cl)c(Cl)cnn1Cc1ccccc1Cl | > 35 µM (inactive)
COc1ccccc1CCNC(C)CCc1ccc(O)cc1 (stereo not given) | > 35 µM (inactive)
COc1cc(/C=C(/C#N)c2nc3ccccc3[nH]2)ccc1OCC(=O)Nc1ccccc1C | 7.39 µM
O=C1/C(=C/c2ccc(N3CCOCC3)o2)SC(=Nc2ccccc2)N1CCc1c[nH]c2ccccc12 | 6.82 µM
O=C(CN(c1ccc(Br)cc1)S(=O)(=O)c1ccc(Cl)c([N+](=O)[O-])c1)NCCc1ccccc1 | > 35 µM (inactive)
Cc1cc(=O)[nH]c(SCC(=O)Nc2ccc(Br)cc2)c1C#N | > 35 µM (inactive)
Cc1ccc2c(c1)c(C1=c3ccccc3=NC1=O)c(O)n2C | > 35 µM (inactive)
CN(C)CCCN(C(=O)c1cc2cc([N+](=O)[O-])ccc2s1)c1nc2cc3c(cc2s1)OCCO3 | > 35 µM (inactive)
CN(C)CCCN(C(=O)c1ccc(S(=O)(=O)N2CCc3ccccc3C2)cc1)c1nc2ccc(F)cc2s1 | > 35 µM (inactive)
CC(C)N=c1scc(-c2ccco2)n1/N=C/c1ccc(O)c(O)c1 | > 35 µM (inactive)
CC(C)(C)[C@H](N)C(=O)N[C@H]1CCC2C3CC=C4C[C@@H](O)CC[C@]4(C)C3CC[C@@]21C (stereo not given in full) | > 35 µM (inactive)
CC(C)c1cccc(-c2ccc3c(c2)S(=O)(=O)c2cccc(C(=O)NC4CCCC4)c2C3=O)c1 | > 35 µM (inactive)
Cc1ccc(NC(=O)c2ccc(NCC3CCCO3)c([N+](=O)[O-])c2)cc1Cl (stereo not given) | > 35 µM (inactive)
O=C(Nc1ccc([N+](=O)[O-])cc1)c1nc[nH]c1C(=O)NC1CCCCC1 | > 35 µM (inactive)

SMILES | AC50
COc1cc(C(=O)Nc2cc3c(cc2N2CCCCC2)n(C)c(=O)n3C)cc(OC)c1OC | > 35 µM (inactive)
CC1=NNC(=O)/C1=C\c1cn(-c2ccccc2)nc1-c1ccccc1 | 11 µM
N#Cc1cccnc1N1CCN(C(=O)c2cccc3c2C(=O)c2ccc(-c4ccc(Cl)c(C(F)(F)F)c4)cc2S3(=O)=O)CC1 | > 35 µM (inactive)
CC(=O)OC(C)(C)/C=C/C(=O)[C@](C)(O)C1[C@H](O)C[C@@]2(C)C3CC=C4C(C[C@H](O)C(=O)C4(C)C)[C@]3(C)C(=O)C[C@]12C (stereo not given in full) | > 35 µM (inactive)
CN(C)CCN(C(=O)/C=C/c1cccs1)c1nc2c(F)cc(F)cc2s1 | > 35 µM (inactive)
O=C(COc1ccc(/C=N/NC(=O)c2cc3ccccc3o2)cc1Cl)Nc1ccccc1 | 9.03 µM
CCOC(=O)C1=C(c2ccccc2)O/C(=C(/C#N)C(F)(F)F)S1 | > 35 µM (inactive)
Cc1occc1-c1nnc(SCC(=O)NCCc2ccccc2)n1Cc1ccccc1 | > 35 µM (inactive)
Cc1cccc(NC(=O)/C(C#N)=C/c2cn(CC(=O)NCc3ccco3)c3ccccc23)c1 | > 35 µM (inactive)
Cc1cc(C(=O)CCl)c(C)n1CCc1ccc(Cl)cc1 | > 35 µM (inactive)
COc1cc2c(cc1NC(=O)COC(=O)/C=C/c1ccccc1)oc1ccccc12 | > 35 µM (inactive)
C=C1/C=C(\C)[C@](C)(O)C[C@H](O)CC(=O)[C@H](O)[C@@H](O)[C@H](C)C[C@H](C)OC(=O)/C(C)=C/CC/C=C/[C@@H]2O[C@H]2C[C@H](C)C1 | > 35 µM (inactive)
Oc1[nH]c2ccc(Br)cc2c1N=NC(=S)Nc1ccc(F)cc1 | > 35 µM (inactive)
CCSc1nnc(NC(=O)c2nc(S(=O)(=O)Cc3ccc(F)cc3)ncc2Cl)s1 | > 35 µM (inactive)
Clc1ccccc1CN(Cc1ccccc1)c1ncnc2nc[nH]c12 | > 35 µM (inactive)
CCOC(=O)N1C(=O)[C@@](c2ccc(Cl)cc2)(C(C)C)N1C(=O)OCC | 35.1 µM
COc1ccc2c(c1)CCc1c(C(=O)Nc3cc(C)n(Cc4ccc(Cl)cc4)n3)noc1-2 | 7.59 µM
Cc1cccc(Nc2nc(N)c([N+](=O)[O-])c(N3CCCC(C)C3)n2)c1 (stereo not given) | > 35 µM (inactive)
COc1ccccc1C(=O)Nc1ccnn1C1CCN(Cc2cn(C)c3ccccc23)CC1 | > 35 µM (inactive)
O=C(Nc1ccc2oc(-c3cccc(F)c3)nc2c1)c1ccccc1F | > 35 µM (inactive)
CC(=O)[C@]1(O)Cc2c(O)c3c(c(O)c2[C@@H](O[C@H]2C[C@H](N)[C@H](O)[C@H](C)O2)C1)C(=O)c1ccccc1C3=O | > 35 µM (inactive)
O=C(N=Nc1c(O)[nH]c2ccc([N+](=O)[O-])cc12)c1cc(-c2ccccc2Cl)nc2ccccc12 | > 35 µM (inactive)

SMILES | AC50
CN1C2CCC1/C(=C/c1ccccn1)C(=O)/C2=C\c1ccccn1 | > 35 µM (inactive)
Cc1ccc(NC(=O)CSc2nc3nc(C)c(Br)cc3[nH]2)cc1F | > 35 µM (inactive)
COC(=O)Cc1csc(/N=C/c2c(O)n(-c3cccc(C(F)(F)F)c3)c(=O)c3ccccc23)n1 | 28 µM
O=C(Nc1ccc2oc(-c3ccccc3F)nc2c1)c1ccccc1F | > 35 µM (inactive)
Cn1cc([N+](=O)[O-])c(C(=O)Nc2cc(Oc3ccccc3)cc([N+](=O)[O-])c2)n1 | > 35 µM (inactive)
CC1=NNC(=O)/C1=C\c1cn(-c2ccccc2)nc1-c1cccs1 | 7.61 µM
COc1ccc(Oc2cc(NC(=O)c3nn(C)cc3[N+](=O)[O-])cc([N+](=O)[O-])c2)cc1 | > 35 µM (inactive)
COc1cc(-c2cc(-c3ccccc3)nc(SCC(=O)Nc3nccs3)c2C#N)cc(OC)c1OC | > 35 µM (inactive)
CCc1nn(-c2cc(Oc3cccc4ccccc34)nc(-c3ccccc3)n2)c(N)c1C#N | > 35 µM (inactive)
O=C(NC[C@H]1CCCO1)c1cccc2c1C(=O)c1ccc(-c3ccc(F)cc3OCc3ccccc3)cc1S2(=O)=O | > 35 µM (inactive)
CCS(=O)(=O)c1ncc(Cl)c(C(=O)Nc2ccc(S(=O)(=O)N3CCC(C)CC3)cc2)n1 | > 35 µM (inactive)
Cc1ccc2nc(N(CCCN(C)C)C(=O)c3ccc(S(=O)(=O)N4CCc5ccccc5C4)cc3)sc2c1 | > 35 µM (inactive)
COc1cccc(C(=O)C(C#N)=C(SC)SC)c1 | > 35 µM (inactive)
CC[C@H]1CN2CCc3cc(OC)c(OC)cc3[C@@H]2C[C@@H]1C[C@H]1NCCc2cc(OC)c(OC)cc21 | > 35 µM (inactive)
COc1cc(NC(=O)c2cccc(C)c2)ccc1NC(=O)c1cc2ccccc2o1 | > 35 µM (inactive)
COc1cc(CN2CCN(c3cc(C)ccc3C)CC2)ccc1O | > 35 µM (inactive)
CCOC(=O)c1c(C)oc2c1c(CN1CCN(C(=O)OCC)CC1)c(O)c1ccccc12 | 13 µM
COCc1cc(C)nc(SCC(=O)Nc2nc(C)cs2)c1C#N | > 35 µM (inactive)
CCc1ccc(NC(=O)c2nc(S(=O)(=O)Cc3ccccc3)ncc2Cl)cc1 | > 35 µM (inactive)
